{"data": "Measurements pooled from the literature", "target": "Mitogen-activated protein kinase 9 (MAPK9, Homo sapiens, UniProt P45984)", "note": "Protocols differ between the studies behind these lines."}
{"Compound": "CC(=O)N1CCC(c2ccc(C(=O)NC3=NCCN3)cc2C(F)(F)F)CC1", "read-out": "cell-free assay", "technique": "competition with immobilised ligand", "concentration": "1 µM", "endpoint": "remaining binding", "value": "92%"}
{"Compound": "Cc1ccc(NC(=O)c2ccc(C)c(C(F)(F)F)c2)cc1C#Cc1nn(C2CCC(O)CC2)c2ncnc(N)c12 (centres unmarked)", "read-out": "cell-free assay", "concentration": "10 µM", "endpoint": "remaining signal", "value": "13%"}
{"Compound": "CC(C)(O)c1cncc(-c2nc3ccc(F)cc3n2C2CC2)c1", "read-out": "cell-free assay", "technique": "competition with immobilised ligand", "concentration": "1 µM", "endpoint": "remaining binding", "value": "100%"}
{"Compound": "CN(c1ncccc1CNc1nc(Nc2ccc3c(c2)CC(=O)N3)ncc1C(F)(F)F)S(C)(=O)=O", "read-out": "enzyme activity", "mode": "inhibitor", "concentration": "1 µM", "endpoint": "inhibition", "value": "12.4%"}
{"Compound": "CC1=C(C#N)[C@@H](c2ccc3[nH]nc(C)c3c2)C(C#N)=C(c2ccc(Cl)cc2)N1", "read-out": "cell-free assay", "technique": "competition with immobilised ligand", "concentration": "1 µM", "endpoint": "remaining binding", "value": "89.5%"}
{"Compound": "N#CC1c2c([nH]c3c(Cl)c(Cl)ccc23)C(=O)NC12CCCCC2 (racemic)", "read-out": "thermal stability", "technique": "DSF", "concentration": "10 µM", "endpoint": "ΔTm", "value": "0.7 °C"}
{"Compound": "Clc1ccc(Nc2nnc(Cc3ccncc3)c3ccccc23)cc1", "read-out": "cell-free assay", "concentration": "0.5 µM", "endpoint": "remaining signal", "value": "97.5%"}
{"Compound": "Cc1ccc(C(=O)NCc2ccsc2)cc1C#Cc1cn(C(C)C)c2ncnc(N)c12", "read-out": "enzyme activity", "mode": "inhibitor", "concentration": "1 µM", "endpoint": "activity vs control", "value": "85%"}
{"Compound": "Cn1c(=O)n(-c2ccc(C(C)(C)C#N)cc2)c2c3cc(-c4cnc5ccccc5c4)ccc3ncc21", "read-out": "enzyme activity", "mode": "inhibitor", "concentration": "10 µM", "endpoint": "remaining activity", "value": "89%"}
{"Compound": "Cc1nccc(COC(=O)N2C[C@@H]3[C@@H](CNC(=O)c4ccc5[nH]nnc5c4)[C@@H]3C2)n1", "read-out": "cell-free assay", "technique": "competition with immobilised ligand", "concentration": "1 µM", "endpoint": "remaining binding", "value": "95%"}
{"Compound": "Cn1c2c(c3ccc(Cl)c(Cl)c31)C(C#N)C1(CCOCC1)NC2=O (centres unmarked)", "read-out": "thermal stability", "technique": "DSF", "concentration": "10 µM", "endpoint": "ΔTm", "value": "0 °C"}
{"Compound": "CC(C)(C)c1nc(-c2cccc(NS(=O)(=O)c3c(F)cccc3F)c2F)c(-c2ccnc(N)n2)s1", "read-out": "enzyme activity", "mode": "inhibitor", "technique": "radiometric", "concentration": "1 µM", "endpoint": "remaining activity", "value": "105%"}
{"Compound": "COc1cc(Cl)c(C(=O)N[C@@H](CN[C@H]2CC[C@@H](N)CC2)Cc2ccc(C#N)cc2)cc1-c1ccc(CN[C@H](C)c2ccc(C)cc2)o1", "read-out": "enzyme activity", "mode": "inhibitor", "concentration": "1 µM", "endpoint": "remaining activity", "value": "93%"}
{"Compound": "COc1cc(/C=C/C(=O)CC(=O)/C=C/c2ccc(O)c(OC)c2)ccc1O", "read-out": "enzyme activity", "mode": "inhibitor", "concentration": "1 µM", "endpoint": "activity vs control", "value": "104%"}
{"Compound": "COc1cc2ncnc(Nc3ccc(Oc4ccccc4)cc3C)c2cc1OC", "read-out": "enzyme activity", "mode": "inhibitor", "concentration": "1 µM", "endpoint": "inhibition", "value": "5%"}
{"Compound": "CN(C)C(=O)Cn1cc(-c2nc([C@@](C)(c3ccc(-c4cnc(N)nc4)cc3)C3CC3)no2)cn1", "read-out": "cell-free assay", "technique": "competition with immobilised ligand", "concentration": "1 µM", "endpoint": "remaining binding", "value": "75%"}
{"Compound": "CCN1CCC2(CC1)NC(=O)c1c(c3ccc(Cl)c(Cl)c3n1C)C2C#N (racemic)", "read-out": "thermal stability", "technique": "DSF", "concentration": "10 µM", "endpoint": "ΔTm", "value": "-0.1 °C"}
{"Compound": "O=C1NC(=O)c2cc(Nc3ccc(F)cc3)c(Nc3ccc(F)cc3)cc21", "read-out": "cell-free assay", "concentration": "0.5 µM", "endpoint": "remaining signal", "value": "61.4%"}
{"Compound": "Oc1cccc(-c2nc(N3CCOCC3)c3oc4ncccc4c3n2)c1", "read-out": "enzyme activity", "mode": "inhibitor", "concentration": "10 µM", "endpoint": "remaining activity", "value": "100%"}
{"Compound": "CCCS(=O)(=O)Nc1ccc(F)c(C(=O)c2c[nH]c3ncc(-c4ccc(Cl)cc4)cc23)c1F", "read-out": "enzyme activity", "mode": "inhibitor", "concentration": "1 µM", "endpoint": "inhibition", "value": "< 10%"}
{"Compound": "CCC1(CC)NC(=O)c2c(c3ccc(Cl)c(Cl)c3n2C)C1C#N (centres unmarked)", "read-out": "thermal stability", "technique": "DSF", "concentration": "10 µM", "endpoint": "ΔTm", "value": "0.1 °C"}
{"Compound": "COc1cc(Nc2cnc(C#N)c(O[C@H](C)CN(C)C)n2)ncc1-c1cnn(C)c1", "read-out": "enzyme activity", "mode": "inhibitor", "technique": "radiometric", "concentration": "10 µM", "endpoint": "remaining activity", "value": "79%"}
{"Compound": "O=C(NCc1ncc(C(F)(F)F)cc1Cl)c1ccc2c(c1)C1(CCS(=O)(=O)CC1)[C@@H](C1CC1)N2S(=O)(=O)c1ccc(F)cc1", "read-out": "cell-free assay", "technique": "competition with immobilised ligand", "concentration": "1 µM", "endpoint": "remaining binding", "value": "82%"}
{"Compound": "Nc1nc(Nc2ccccc2)sc1C(=O)c1c(F)cccc1F", "read-out": "enzyme activity", "mode": "inhibitor", "concentration": "10 µM", "endpoint": "remaining activity", "value": "81%"}
{"Compound": "CNC(=O)c1cc(Oc2ccc(NC(=O)Nc3ccc(Cl)c(C(F)(F)F)c3)cc2)ccn1", "read-out": "enzyme activity", "mode": "inhibitor", "concentration": "0.3 µM", "endpoint": "inhibition", "value": "7%"}
{"Compound": "C[S+]([O-])c1ccc(-c2nc(-c3ccncc3)c(-c3ccc(F)cc3)[nH]2)cc1 (centres unmarked)", "read-out": "cell-free assay", "concentration": "0.5 µM", "endpoint": "remaining signal", "value": "100%"}
{"Compound": "Cn1c2c(c3ccc(Cl)c(Cl)c31)C(C#N)C1(CCCC1)NC2=O (centres unmarked)", "read-out": "thermal stability", "technique": "DSF", "concentration": "10 µM", "endpoint": "ΔTm", "value": "-0.1 °C"}
{"Compound": "Oc1cccc(-c2nc(N3CCOCC3)c3oc4ncccc4c3n2)c1", "read-out": "cell-free assay", "concentration": "0.5 µM", "endpoint": "remaining signal", "value": "89.4%"}
{"Compound": "Cn1nc(C(F)(F)F)cc1-c1cnc(N2CCc3cc(S(=O)(=O)Nc4c(F)cc(Cl)cc4F)cc(N4CCCC4=O)c32)nc1", "read-out": "cell-free assay", "technique": "competition with immobilised ligand", "concentration": "1 µM", "endpoint": "remaining binding", "value": "95%"}
{"Compound": "Cc1ccc(C(=O)Nc2ccc(CN3CCN(C)CC3)c(C(F)(F)F)c2)cc1C#Cc1cnc2cccnn12", "read-out": "enzyme activity", "mode": "inhibitor", "concentration": "23.5 nM", "endpoint": "remaining activity", "value": "62%"}
{"Compound": "CNC(=O)c1ccc(Nc2ncc(C(F)(F)F)c(NCc3nccnc3N(C)S(C)(=O)=O)n2)cc1", "read-out": "cell-free assay", "technique": "competition with immobilised ligand", "concentration": "0.1 µM", "endpoint": "remaining binding", "value": "95%"}
{"Compound": "O=C(Nc1cnn(-c2csc(C(=O)NC3COC3)c2)c1)Nc1c(F)cccc1Cl", "read-out": "enzyme activity", "mode": "inhibitor", "concentration": "5 µM", "endpoint": "remaining activity", "value": "22.7%"}
